Measured values from publication PMC3755880 (The Biochemical journal, 2009).
No end group written: not given here.

Key:
[1] = tested on: androgen receptor-induced tumour cell proliferation; conditions: by inhibition of PKN1; ref [7]; cited from earlier work
[2] = target: T1, human PKN1 (Homo sapiens, UniProt Q16512); assay: In vitro kinase assay, δpeptide substrate, PKN1 catalytic domain; assay type: biochemical; conditions: for inhibition of peptide kinase activity of PKN1: δpeptide substrate, various peptide concentrations, up to 50 μM, 30 °C, 5 min, pH 7.5, 40 μM ATP, representative of three independent experiments
[3] = tested on: catalytic domain of all isoforms of PKNs; conditions: ref [24], cited from earlier work
[4] = tested on: PKA; conditions: ref [24]; cited from earlier work
[5] = tested on: PKCδ; conditions: ref [24]; cited from earlier work
[6] = target: T2, PKN (Homo sapiens, UniProt Q16512); assay: In vitro kinase assay, PKN; assay type: biochemical; conditions: Supplementary Figure S4
Procedure, shortened: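 Catalytic domains of human PKN1 (543–end) and PKC isoforms were GST-fused, baculovirus/Sf9-expressed and affinity-purified. 10 ng kinase was incubated 5 min at 30 °C in 20 mM Tris/HCl pH 7.5, 4 mM MgCl2, 40 μM ATP, [γ-32P]ATP, 100 μM δpeptide (PKCδ 137–153, A147S) and BSA or GST, ± peptides. Reactions were read on P81 paper by Cherenkov counting; no-peptide activity = 100%.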

[7] = target: T1, human PKN1; assay: Phosphorylation of GST-tagged oligopeptides by PKN1; assay type: biochemical; conditions: GST-fused peptide substrate; 30 °C, 5 min
[8] = tested on: rat PKCδ; assay: Phosphorylation of GST-tagged oligopeptides by PKCδ; assay type: biochemical; conditions: GST-fused peptide substrate; 30 °C, 5 min
[9] = tested on: cellular membranes; conditions: ref [28]; cited from earlier work
[10] = tested on: rat PKCα; assay: Phosphorylation of GST-tagged oligopeptides by PKCα; assay type: biochemical; conditions: GST-fused peptide substrate; 30 °C, 5 min
Procedure, shortened: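 GST-fused rat PKCα catalytic domain (332–end) was Sf9/baculovirus-expressed and purified. Reactions were stopped in boiled Laemmli buffer, run on 15% SDS/PAGE, and phosphorylation was read by radioactivity imaging.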

[11] = target: T2, PKN; conditions: cited from earlier work; for inhibition of kinase activity of PKN: ref [20]
[12] = tested on: interaction between Iα and the catalytic domain of PKN1; conditions: ref [24]; cited from earlier work

T1 sequence (Q16512 543-942 limits assumed): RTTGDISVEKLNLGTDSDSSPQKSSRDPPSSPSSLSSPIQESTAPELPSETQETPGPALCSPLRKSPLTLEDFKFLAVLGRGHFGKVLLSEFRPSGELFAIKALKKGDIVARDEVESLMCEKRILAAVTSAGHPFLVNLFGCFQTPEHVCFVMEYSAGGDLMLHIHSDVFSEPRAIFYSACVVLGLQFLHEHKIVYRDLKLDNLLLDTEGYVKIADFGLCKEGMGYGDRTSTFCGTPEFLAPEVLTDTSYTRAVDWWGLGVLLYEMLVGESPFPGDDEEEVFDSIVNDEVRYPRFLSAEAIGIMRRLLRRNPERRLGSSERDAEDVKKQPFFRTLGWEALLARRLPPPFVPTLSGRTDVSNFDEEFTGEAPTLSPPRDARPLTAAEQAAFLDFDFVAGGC
T2 sequence (Q16512 543-942 limits assumed): as above

Cn1cc(C2=C(c3cn(CCCSC(=N)N)c4ccccc34)C(=O)NC2=O)c2ccccc21 [Ro318220]
effect on androgen receptor-induced tumour cell proliferation [1]: blocks proliferation

QKKIFSKQQGKAFQAARQMN
inhibition of peptide kinase activity of PKN1 [2]: partially inhibited

His6-tagged Iα: His-tagged region comprising amino acid residues 455–511 of PKN1
inhibition of PKN kinase activity by His-tagged Iα ([3]; direct effects on the catalytic region): potently inhibited
inhibition of catalytic domain of all PKN isoforms [3]: inhibited
effect on PKA [4]: no inhibitory effect
effect on PKCδ [5]: no inhibitory effect

PRLRRQKKIFSKQQG-NH-CH2CH2-SH [PRL-SH]
selectivity for PKN over PKC in vitro [6]: selective inhibition of PKN

PVIERIPRLRRQKKI
inhibition of peptide kinase activity of PKN1 [2]: partially inhibited

LSKVTSKCGS [tau320]
phosphorylation by PKN1 [7]: efficiently phosphorylated
phosphorylation by PKCδ [8]: efficiently phosphorylated

O=C(O)CCCc1ccc2ccc3cccc4ccc1c2c34 [Pyrenebutyrate, pyrenebutyrate]
ability of CPP-fused peptides to translocate across cellular membranes [9]: improve the ability of CPP-fused peptides to translocate across cellular membranes

KRRKPSFRNP [NS1]
phosphorylation by PKCα [10]: efficiently phosphorylated
phosphorylation by PKCδ [8]: efficiently phosphorylated

CC1CNCCN1S(=O)(=O)c1cccc2cnccc12 (stereo not shown) [H-7]
inhibition of kinase activity of PKN [11]: potently inhibit

AEVTFRNPVIERIPRLRR
inhibition of peptide kinase activity of PKN1 [2]: partially inhibited

CN(C)CCCn1cc(C2=C(c3c[nH]c4ccccc34)C(=O)NC2=O)c2ccccc21 [bisindolylmaleimide I]
inhibition of kinase activity of PKN [11]: potently inhibit

CCCCC/C=C\C/C=C\C/C=C\C/C=C\CCCC(=O)O [Arachidonic acid, arachidonic acid]
activation of PKN in vitro ([11]; ref [1]): activated
effect on interaction between Iα and catalytic domain of PKN1 [12]: directly interfere with the interaction
relief of autoinhibition of wild-type PKN1 by Iα [12]: relieve the catalytic activity of wild-type PKN1 from autoinhibition by Iα

NERHEVQLDMEPQGCLV
inhibition of peptide kinase activity of PKN1 [2]: did not inhibit

PRLRRQKKIFSKQQG [PRL]
Ki [2]: 700 nM
effect on apparent Km for δpeptide ([2]; Michaelis–Menten fit, increasing PRL concentrations): increased the apparent Km
